Assay outcomes: PubChem, several laboratories
A selection: hits, their analogues and other compounds. The true share with any hit is near 2.1%.
EBI2 antag = antagonists of human EBI2 receptor | P32249 | EBI2 beta-arrestin recruitment, luminescence, 7a,25-OHC stimulated | inhibition, % at 5 µM | 360,000 compounds, 0.81% hits | AID 651636; in the data active means inhibition above about 38%;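 further: enzyme fragment complementation signal reports receptor beta-arrestin coupling in cells; 0% = agonist plus DMSO wells and 100% = wells without agonist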
CCR6 antagonist = antagonists of human CCR6 receptor | P51684 | CHO-K1 CCR6 PathHunter beta-arrestin, luminescence, CCL20-stimulated | inhibition, % at 20 µM | 340,000 compounds, 0.49% hits | AID 493098;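 active means compounds whose inhibition of the agonist-driven luminescence signal at 20 µM reaches about 50%, limit read from the data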;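 further: cells stimulated with CCL20 at 14 nM final; plate controls were DMSO with CCL20 for no effect and DMSO without agonist for full effect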
APJ ag = APJ receptor agonism. P35414. activation, % at 20 µM. CHO-K1 APJ PathHunter beta-arrestin, luminescence; 0% DMSO wells, 100% apelin. 330,000 compounds, 0.11% hits. AID 2520;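 active means activation more than six SD over the plate average, tested at 20 µM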;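 further: 0% = DMSO alone and 100% = apelin-13 at 10 nM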
Target sequence (P35414 whole entry, looked up): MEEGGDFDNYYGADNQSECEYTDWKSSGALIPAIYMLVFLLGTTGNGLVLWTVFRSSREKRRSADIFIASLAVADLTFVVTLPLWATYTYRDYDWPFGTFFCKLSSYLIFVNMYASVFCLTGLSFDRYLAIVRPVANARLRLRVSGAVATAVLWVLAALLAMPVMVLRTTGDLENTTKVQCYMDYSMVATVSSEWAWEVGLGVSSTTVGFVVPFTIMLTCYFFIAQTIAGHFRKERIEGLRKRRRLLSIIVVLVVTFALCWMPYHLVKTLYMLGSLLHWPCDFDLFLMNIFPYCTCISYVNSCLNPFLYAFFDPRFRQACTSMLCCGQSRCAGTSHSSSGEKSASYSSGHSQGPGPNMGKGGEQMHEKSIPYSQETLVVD
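Assay system: CHO-K1 cells stably expressing ProLink-tagged human APJ and arrestin–beta-gal acceptor. Compound dosing: 20 µM single point, 1% DMSO. Times: 16-18 h seeding, 90 min dark compound exposure, 60 min detection. Detection: beta-gal luminescence. Evaluation: APJ–arrestin association signal. Controls: negative DMSO alone, positive Apelin-13 at 10 nM.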
m5-HT2A agonist = activates the mouse 5-HT2A serotonin receptor; AID 624169; CHO-K1 mHTR2A beta-arrestin complementation, luminescence; percent of 30 µM serotonin response; P35363; 360,000 compounds, 0.66% hits; activation, % at 7.6 µM;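 active means activation above a run cutoff, the mean activation of all tested compounds plus 3 SD, cut at about 14% in these data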;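 further: 0% = plate median of compound wells and 100% = 30 µM serotonin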
APJ antagonist = blocks the human apelin receptor APJ; P35414; CHO-K1 APJ beta-arrestin complementation, luminescence; inhibition, % at 20 µM; 330,000 compounds, 0.32% hits; AID 2521;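 active means inhibition above about 40% at 20 µM, limit read from the data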;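 further: cells challenged with 10 nM apelin-13 agonist together with compound; plate controls were apelin-13 plus DMSO wells for no effect and DMSO wells lacking apelin-13 for full effect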
CXCR6 inh = CXCR6 (human) receptor inhibition. O00574. CHO-K1 PathHunter CXCR6 beta-arrestin, luminescence. inhibition, % at 20 µM. 360,000 compounds, 0.36% hits. AID 602244; in the data active means inhibition above about 34%, passing the limit was not always enough;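 further: antagonist mode with CXCL16 agonist at 10 nM final; 0% = 10 nM CXCL16 with DMSO and 100% = unstimulated wells without agonist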
Target sequence (O00574 whole entry, looked up): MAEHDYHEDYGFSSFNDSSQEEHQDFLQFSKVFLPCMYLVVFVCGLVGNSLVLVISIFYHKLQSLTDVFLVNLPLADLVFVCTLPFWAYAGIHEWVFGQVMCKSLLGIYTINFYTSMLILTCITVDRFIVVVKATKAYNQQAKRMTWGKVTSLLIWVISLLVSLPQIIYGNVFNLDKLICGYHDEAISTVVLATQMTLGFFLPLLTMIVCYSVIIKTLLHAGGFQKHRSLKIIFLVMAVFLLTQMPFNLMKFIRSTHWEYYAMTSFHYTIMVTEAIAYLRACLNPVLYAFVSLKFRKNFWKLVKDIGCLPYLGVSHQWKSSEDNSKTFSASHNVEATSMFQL
EBI2 conf = EBI2 (human) antagonism, single concentration confirmation. shares compounds with EBI2 antag. EBI2 beta-arrestin luminescence, 7a,25-OHC antagonism. inhibition, % at 5 µM. 2,400 compounds, 29% hits. AID 651997;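 active means inhibition of at least 50%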
EBI2 ag = counter-screen for EBI2 antagonists: EBI2 agonist activity; shares compounds with EBI2 antag; EBI2-expressing cells, agonist mode, luminescence, 60 min; 0% vehicle, 100% 7α,25-dihydroxycholesterol control; activation, % at 5 µM; 2,400 tested, under 10 active;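 active means activation of at least 50%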
bGal cs = inhibits E. coli beta-galactosidase, counter-screen for EBI2 antagonists; shares compounds with EBI2 antag; purified beta-galactosidase, luminescent Galacton Star, 15 min; inhibition, % at 5 µM; 2,400 compounds, 1% hits; AID 652176;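 active means replicate-average signal at least 3 plate SD below neutral wells, shown as high inhibition, flagging enzyme-inhibiting false positives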;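 further: 0% = DMSO wells with enzyme and 100% = wells lacking enzyme; higher means stronger loss of beta-gal luminescence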
Numbers without * were called inactive; . = no result given.

SMILES	EBI2 antag	CCR6 antagonist	APJ ag	m5-HT2A agonist	APJ antagonist	CXCR6 inh	EBI2 conf	EBI2 ag	bGal cs
Cc1ccc(NC(=O)c2ccco2)c(NC(=O)c2ccccc2)c1	0.8	9.1	-3.7	4.7	-3.1	7.2	.	.	.
O=C(NCCc1ccccc1)c1ccc(CS(=O)Cc2ccc(Cl)cc2)o1 (centres undefined)	60.0*	10.0	-2.3	2.3	1.6	-4.2	35.2	0.7	6.7
COc1ccc(CCNC(=O)[C@H](C)NC(=O)[C@@H]2CSC3c4ccccc4C(=O)N32)cc1 (some centres undefined)	-3.9	0.8	-2.1	1.3	-18.4	1.0	.	.	.
CCCCOC(=O)Nc1nc2ccc([N+](=O)[O-])cc2s1	3.3	12.3	-4.0	11.6	8.3	18.5	.	.	.
COc1ccc(NC(=O)CSc2n[nH]c(-c3ccccc3)n2)cc1S(N)(=O)=O	2.4	1.1	-0.8	-2.5	-4.4	0.6	.	.	.
Cc1cc(C)c(S(=O)(=O)N2CCN(C(=O)c3cc4ccccc4o3)CC2)c(C)c1	90.1*	2.8	-1.1	1.5	9.8	1.7	83.5*	2.7	6.8
Cc1ccc2oc(=O)c3cnn(CC(=O)N4CCCc5ccccc54)c3c2c1	52.6*	4.5	-0.5	11.3	6.2	6.6	22.2	-0.4	-13.6
NNc1ccc2c(C(F)(F)F)cc(C(F)(F)F)nc2n1	-4.6	44.4	-5.1	2.9	9.6	26.4	.	.	.
CCOC(=O)C1(CCOc2ccccc2)CCN(C(=O)c2ccc(-n3cccn3)cc2)CC1	88.3*	13.3	1.3	-4.1	-1.1	-0.9	68.3*	0.2	6.5
COc1ccccc1N1CCN(C(=O)/C=C/c2ccccc2)CC1	84.0*	3.1	5.6	-2.5	14.4	1.4	59.2*	-0.9	-12.1
O=C(NCc1ccc(Cl)cc1)N1CCN(S(=O)(=O)c2ccccc2)CC1	44.5*	14.0	-0.6	1.1	7.1	-4.7	24.6	0.5	8.8
CC1(C)Cc2c(C#N)c(SCCC#N)nc(N3CCOCC3)c2CS1	69.5*	12.9	0.4	-0.7	-5.6	-7.8	39.3	-0.4	1.8
Cc1c(Cl)cnc(NC(=O)COC(=O)c2cccc(S(=O)(=O)N3CCOCC3)c2)c1Cl	-5.4	.	.	6.2	.	-1.0	.	.	.
Cc1ccc(C2CC(c3ccc(Cl)cc3)=NNC2=O)cc1 (centres undefined)	49.5*	-8.8	-0.8	-3.6	6.6	0.3	44.3	-0.2	8.0
CN(C(=O)c1cccc(Nc2ccc(-c3ccc4c(c3)OCCO4)nn2)c1)C1CCCCC1	41.9*	-0.1	4.3	0.7	-17.3	-0.6	26.1	1.8	12.4
CCn1cc(C(c2ccccc2)C(C(C)=O)[N+](=O)[O-])c2ccccc21 (centres undefined)	-0.1	-1.6	-4.2	-2.4	5.8	-8.2	.	.	.
N/C(=N\OC(=O)CC1CCCCC1)c1ccc([N+](=O)[O-])cc1	18.9	-2.6	5.8	5.6	-35.6	-5.1	.	.	.
Cc1csc(NC(=O)c2ccncc2)n1	11.8	-5.3	-2.0	-1.0	-14.3	-8.7	.	.	.
Cc1ccc(C)c(NC(=S)N(Cc2ccc(Cl)cc2)Cc2ccc(C(=O)O)cc2)c1	-9.5	8.4	-3.2	9.8	-1.7	-3.2	.	.	.
CCOC(=O)N1CCN(C(=O)c2cc3c(=O)[nH]c4ccccc4c3s2)CC1	77.0*	3.0	2.3	1.4	-6.4	-7.0	70.0*	-0.5	6.0
COc1ccc([C@H]2CC(=O)C=C(c3ccc(C)c(F)c3)C2)cc1	52.9*	13.9	-4.2	-8.3	3.7	-1.3	45.6	1.8	-1.9
O=C1CC2(CCN(C(=O)c3ccc(Br)cc3)CC2)Oc2ccccc21	54.1*	9.1	-1.5	-0.9	2.6	-6.4	36.7	0.0	3.1
COc1ccc(-c2cc(C3CCN(c4ccc(C(C)=O)cc4[N+](=O)[O-])CC3)[nH]n2)cc1	8.9	18.2	0.3	1.1	6.9	13.5	.	.	.
Cc1cc(C(=O)NNc2ccc(Cl)cc2)no1	12.9	18.2	-6.2	2.3	23.5	7.5	.	.	.
Cc1cccc(OCC(=O)Nc2ccccc2N2CCCCC2)c1C	43.4*	40.4	-2.4	3.8	-6.5	7.1	10.9	-0.9	-7.6
SMILES	EBI2 antag	CCR6 antagonist	APJ ag	m5-HT2A agonist	APJ antagonist	CXCR6 inh	EBI2 conf	EBI2 ag	bGal cs
CC(C)(C)c1ccc(/C=C/C(=O)c2ccc(NC3=NCCCS3)cc2)cc1	28.9	18.8	0.9	-8.2	-17.5	5.8	.	.	.
Cc1cc2nc(-c3ccc(SCC(=O)Nc4nccs4)nc3)[nH]c2cc1C	54.6*	8.2	.	0.8	.	-7.0	45.0	-0.3	-11.4
C=CCN(CC=C)C(=S)NC(=O)c1ccc(OC)cc1	-4.3	23.7	-3.5	4.4	17.5	8.5	.	.	.
O=C(NCc1ccc(F)cc1)c1cc(C2CCCCN2C(=O)c2ccccc2)on1 (centres undefined)	4.8	.	.	-6.8	.	8.7	.	.	.
Cc1nc(NC(=O)CSc2nnc(-c3ccccc3)c(-c3ccccc3)n2)c(Cl)cc1Cl	41.5*	12.8	-2.0	2.8	5.2	5.8	24.8	0.7	3.3
COc1cc(OC)nc(NC(=O)CN2CCN(c3ccc(F)cc3)CC2)n1	-7.1	-4.0	-3.1	-6.7	19.9	2.7	.	.	.
c1ccc(-c2csc3ncnc(NCc4ccccn4)c23)cc1	-1.2	8.4	1.8	-3.8	15.4	3.5	.	.	.
CCN(CC(=O)Nc1c(F)cccc1F)C(=O)/C=C/c1ccc(C)cc1	94.5*	-7.6	-4.9	0.7	13.8	5.3	80.0*	-1.3	-5.5
COc1ccc(/C=C/C(=O)N2CCN(S(=O)(=O)/C=C/c3ccccc3)CC2)cc1OC	88.6*	2.5	-1.7	8.0	-6.3	-13.7	73.2*	-0.2	-19.6
Cc1cccc(C2=NN(c3ccc(Br)cc3)[C@@H](C(=O)N3CCOC3=O)[C@@H]2c2ccc(Cl)cc2)c1	2.7	16.5	.	0.0	.	6.9	.	.	.
Cc1cccc(NS(=O)(=O)c2ccc3[nH]c(=O)cc(C(=O)OC(C)C(=O)Nc4ccc([N+](=O)[O-])cc4)c3c2)c1 (centres undefined)	46.6*	26.2	0.3	-5.8	18.4	1.3	38.2	-0.5	8.9
Cc1ccc(C2CC(c3ccccc3)=NN2C(=O)CSc2nnc(-c3ccc(Cl)cc3)o2)o1 (centres undefined)	42.1*	4.4	0.2	10.1	4.9	11.0	2.0	-1.2	-5.9
Cc1cccc(OCC(=O)N2CCN(C(=O)c3ccc([N+](=O)[O-])cc3)CC2)c1	46.6*	9.8	-1.6	-3.6	11.0	-7.6	23.2	0.4	3.3
O=C(NCc1ccc(Cl)cc1)C1CCN(S(=O)(=O)c2cc([N+](=O)[O-])ccc2Cl)CC1	47.3*	-8.2	1.6	1.7	6.8	-6.8	39.1	2.1	-4.0
